From PubChem
Rev-RRE block: HIV-1 Rev-RRE binding inhibitors, primary screen, biochemical, FRET, protein-RNA interaction; inhibition, % at 8 µM; AID 704, 2007; 97,000 compounds, 0.79% hits; P05866; Rev peptide-RRE RNA binding;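 active = inhibition above the screen-wide mean plus 3 SD, cut at about 35% in these data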;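 also: 0% = median DMSO wells and 100% = median Neomycin B control wells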
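Material: labelled RRE RNA duplex and labelled Rev peptide / Buffer or medium: HEPES pH 7.5 salt buffer with EDTA / Compound dosing: single point, 8 µM final nominal compound concentration / Benchmarks: DMSO low control, neomycin B high control / Timing: 5 min preincubation and 15 min binding, 25 °C / Technique: FRET fluorescence readout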
LYP act: LYP phosphatase activators, primary screen, biochemical, DiFMUP fluorescence, 2 µM; Tyrosine-protein phosphatase non-receptor type 22 (Homo sapiens), Q9Y2R2; activation, % at 2 µM; AID 697, 2007; recombinant LYP; 0 = plate median, 100 = signal doubled; 96,000 compounds, 0.11% hits;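 active = activation at 2 µM above a set limit, the mean plus 5 SD, cut at about 37% in these data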
PLK1 kinase inh: human PLK1 kinase inhibitors, primary screen, biochemical, TR-FRET; recombinant PLK1 kinase, TR-FRET peptide phosphorylation; AID 619, 2007; 97,000 compounds, 0.53% hits; inhibition, % at 10 µM;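 active = inhibition of 50% or more in the single-concentration screen; inactive = inhibition below 50%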;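 also: 0% = DMSO max control and 100% = H-89 dihydrochloride min control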
PLK1 PBD inh: Plk1 polo box domain binding inhibitors, primary screen, biochemical, fluorescence polarization. AID 693, 2007. 97,000 compounds, 0.13% hits. Plk1 PBD phosphopeptide binding. Serine/threonine-protein kinase PLK1 (Homo sapiens), P53350. inhibition, %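 (tested at about 20 µM)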; in the data active = inhibition above about 34%, passing the limit was not always enough
PTPN22 inh 2: PTPN22 phosphatase inhibitors, primary screen, biochemical, DiFMUP fluorescence, 2 µM | recombinant LYP catalytic domain | Tyrosine-protein phosphatase non-receptor type 22 (Homo sapiens), Q9Y2R2 | 96,000 compounds, 0.21% hits | inhibition, % at 2 µM;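 active = inhibition at 2 µM at or above a set limit, the screen mean plus 3 SD, cut at about 24% in these data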;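 also: 0% = DMSO with enzyme and 100% = enzyme fully blocked by orthovanadate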
EphB4 antag: EphB4-ephrin-B2 interaction antagonists, primary screen, biochemical, TNYL-RAW peptide probe, fluorescence polarization; inhibition, % at 7 µM; EphB4 LBD / TNYL-RAW-Alexa532 peptide; Ephrin type-B receptor 4 (Homo sapiens), P54760; AID 720, 2007; 97,000 compounds, 0.15% hits;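 active = inhibition above the screen-wide mean inhibition plus 3 SD, cut at about 15% in these data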;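 also: 0% = DMSO wells and 100% = excess unlabeled TNYL-RAW peptide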
Starred values were filed as active, the others as inactive; · = no result shown; [ ] = remark or other dose. Most compounds without a hit are left out; they make up all but 1.8% or so of the library.

SMILES	Rev-RRE block	LYP act	PLK1 kinase inh	PLK1 PBD inh	PTPN22 inh 2	EphB4 antag
CN(C)S(=O)(=O)c1ccc(C(=O)Nc2ccc(F)cc2F)cc1	2	·	66*	-8	·	1
CC(C)c1ccc2nc3sc(C(=O)N4CCc5ccccc5C4)c(N)c3cc2c1	57*	-4	-26	-18	7	-4
N#Cc1cc(C(=O)c2cc(Br)ccc2O)cn(C2CCCCC2)c1=O	17	0	-7	-28	2	7
CCN1CC=C2C(C1)C(c1ccc(Cl)s1)C(C#N)=C(N)C2(C#N)C#N (stereo not drawn)	87*[fluorescence artefact?]	2	9	-37	-5	0
CCCCNC(=O)c1ccc(NS(=O)(=O)c2ccccc2)cc1	1	-9	10	0	12	1
Cc1ccc(-c2csc(NC(=O)c3cccc(N4C(=O)CCC4=O)c3)n2)o1	3	·	67*	9	·	1
COCCn1c(CN2CCN(C)CC2)nc2c1c(=O)n(C)c(=O)n2C	0	·	66*	-23	·	3
O=C(c1cc2ccccn2n1)N1CCN(Cc2ccccc2)CC1	·	-1	54*	-7	0	·
COc1ccc(C(C)NC(=O)c2ccccc2)cc1 (stereo not drawn)	3	10	6	26	-11	16*
CCN(CC(=O)Nc1cccc(OC)c1)C(=O)c1ccc(C)s1	8	5	-11	-7	-2	4
CCCC1C2CN(C(C)C)CC=C2C(C#N)=C(N)C1(C#N)C#N (stereo not drawn)	70*	5	-5	-1	-7	6
CCOc1ccccc1NC(=O)CN(c1ccc(C)cc1)S(=O)(=O)c1c(C)noc1C	8	-24	-19	6	27*	-6
Cc1ccc(C(=O)N2CCN(Cc3ccc4c(c3)OCO4)CC2)o1	0	-11	-4	-7	11	4
Cc1ccc2c(c1)c1c(n2CC(O)CNC(CO)(CO)CO)CCCC1 (stereo not drawn)	5	·	63*	23	·	-4
COc1ccc(CNC(=O)CS(=O)Cc2nc(-c3ccccc3C)oc2C)cc1 (stereo not drawn)	5	·	67*	-1	·	2
Cc1c(-n2cc(C(=O)c3cc(Br)ccc3O)cc(C#N)c2=O)c(=O)n(-c2ccccc2)n1C	74*[fluorescence artefact?]	-11	-13	-76	9	3
O=C(Nc1cc(Cl)cc(Cl)c1)c1cnn2cccnc12	9	-10	16	3	11	-1
Cc1ccc(NC(=O)/C(=C\c2ccccc2)NC(=O)/C=C/c2ccccc2)cc1	3	-3	-8	-7	7	6
COc1ccc2[nH]c(=O)c(CNc3cccc(C)c3)cc2c1	57*	0	-4	9	2	0
O=C(Nc1ccon1)c1cccc(S(=O)(=O)N2CCCC2)c1	7	4	-3	-27	-9	0
Cc1cc(C(=O)CSc2nnc(Nc3ccccc3F)s2)c(C)n1CC1CCCO1 (stereo not drawn)	3	-4	-3	11	1	15*
NC(=O)c1ccc(C2SCC(=O)N2Cc2ccccc2)cc1 (stereo not drawn)	3	-2	-7	24	2	-5
N#C/C(C(=O)c1ccccc1)=C1/SC=C(N)N1c1ccccc1	118*[fluorescence artefact?]	-3	-14	-108	-2	5
CCOc1ccc(N2C(=O)CS/C2=N/NC(=O)COc2ccc3ccccc3c2)cc1	0	1	-4	-18	2	-4
Cc1ccc(CNc2ccc3c(c2)OCO3)c(C)c1	90*[fluorescence artefact?]	-16	-11	-36	16	1
SMILES	Rev-RRE block	LYP act	PLK1 kinase inh	PLK1 PBD inh	PTPN22 inh 2	EphB4 antag
CCN(CC)c1ccc(/C=C/c2nc3ccccc3s2)cc1	123*[fluorescence artefact?]	4	-6	-159	0	2
CCOc1ccc(N(CC(=O)NC(C)CC)S(=O)(=O)c2c(C)noc2C)cc1 (stereo not drawn)	5	·	63*	18	·	-4
O=[N+]([O-])c1cccc(/C=C/c2nc(C=Nc3ccccc3)c(O)o2)c1	41*	5	-8	6	-3	3
CNc1nc2[nH]c(=O)c3c(c2s1)OC(N)=C(C#N)C3c1cccc(F)c1 (stereo not drawn)	99*[fluorescence artefact?]	2	4	-19	0	-8
O=C(Nc1cccc(Cl)c1)c1cnn2cccnc12	4	-10	60*	18	9	2
Cc1cc(C(=O)O)c(C)n1-c1ccccc1	0	-4	-12	1	3	6
Cc1cc(-c2nnc3n2N=C(c2ccc(-c4ccccc4)cc2)CS3)n[nH]1	17	-3	-12	1	1	1
Cc1ccc(NC2OC(C(O)CO)C(O)C2O)cc1[N+](=O)[O-] (stereo not drawn)	8	-4	2	7	5	1
C/C(CC(O)c1ccc2ccccc2n1)=N/O (stereo not drawn)	2	13	-7	-9	-11	0
CN1/C(=C\C(=O)C(F)F)C(C)(C)c2ccccc21	7	-2	1	15	4	2
CN1C=CC2=C(C#N)C(N)C(C#N)(C#N)[C@H](c3ccccc3)[C@H]2C1 (stereo partly drawn)	60*	3	-7	-11	-1	4
COc1cc(/C=C/C(=O)c2c(O)cc(C)oc2=O)cc(OC)c1O	38*	11	-1	-16	-15	-9
CCCN1C(=O)C(O)(CC(=O)c2ccc3c(c2)OCCO3)c2ccccc21 (stereo not drawn)	2	-1	-11	-3	0	-3
CCCCN1C(=O)C2(NNc3ccccc3O2)c2ccccc21 (stereo not drawn)	73*	-6	-14	-26	8	2
CCOC(=O)CC(=O)CSc1nc(-c2ccc3c(c2)OCO3)cc(C(F)(F)F)c1C#N	61*	-3	-15	-33	8	-4
COc1ccc(-c2nn(-c3ccccc3)cc2/C=N/N2C(=O)CSC2=S)cc1	7	-6	-7	6	7	3
O=c1[nH]c2cccnc2n1Cc1ccccc1	14	3	-11	-6	0	11
CCCc1cc(-n2ccnc2)n2c(nc3ccccc32)c1C#N	118*[fluorescence artefact?]	-3	-4	-161	0	-8
CCOC(=O)N1CCN(C2=Nc3cccc4cccc2c34)CC1	34	-4	-3	-18	1	5
